{"source": "ChEMBL document CHEMBL4052592", "about": "“Identification of Cyclic Depsipeptides and Their Dedicated Synthetase from Hapsidospora irregularis” (J Nat Prod, 2017)", "type_in_all_cases": "cell-based", "key": {"[1]": {"target": "T1, Transient receptor potential cation channel subfamily V member 3 (Homo sapiens) (UniProt Q8NET8)", "T1 sequence (whole entry)": "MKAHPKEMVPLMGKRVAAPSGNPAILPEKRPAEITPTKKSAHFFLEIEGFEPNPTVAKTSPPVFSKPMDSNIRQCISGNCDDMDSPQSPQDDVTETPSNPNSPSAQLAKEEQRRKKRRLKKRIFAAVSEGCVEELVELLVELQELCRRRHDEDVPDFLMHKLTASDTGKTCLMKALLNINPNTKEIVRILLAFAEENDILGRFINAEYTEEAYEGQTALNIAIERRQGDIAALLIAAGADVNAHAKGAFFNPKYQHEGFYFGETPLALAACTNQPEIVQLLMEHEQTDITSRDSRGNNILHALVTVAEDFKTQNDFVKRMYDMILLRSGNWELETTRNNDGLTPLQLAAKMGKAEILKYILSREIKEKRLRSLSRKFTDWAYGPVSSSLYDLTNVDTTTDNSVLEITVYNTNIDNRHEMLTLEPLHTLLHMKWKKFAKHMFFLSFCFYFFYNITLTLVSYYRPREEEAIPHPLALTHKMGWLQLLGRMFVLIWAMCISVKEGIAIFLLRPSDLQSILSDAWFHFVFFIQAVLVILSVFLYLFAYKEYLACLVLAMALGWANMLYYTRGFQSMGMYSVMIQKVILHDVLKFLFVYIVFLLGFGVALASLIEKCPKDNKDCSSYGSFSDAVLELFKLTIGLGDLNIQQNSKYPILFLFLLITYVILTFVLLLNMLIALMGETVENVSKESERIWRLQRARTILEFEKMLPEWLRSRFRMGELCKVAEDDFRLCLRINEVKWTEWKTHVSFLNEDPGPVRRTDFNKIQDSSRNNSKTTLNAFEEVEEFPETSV", "assay": "Activation of human TRPV3 expressed in HEK293 cells assessed as induction of calcium influx at 100 uM by fluro 4-AM dye-based fluorescence assay", "how_it_was_run": "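Confluent HEK-293 cells stably expressing the channel are dye-loaded 1 h at 37 °C, washed, and equilibrated 30 min at 37 °C in LHC-9 with 1 mM probenecid. Compounds are dosed at 3× in calcium assay buffer. The 1-min read at 37 °C gives max ΔF/s over medium, reported as % of the 300 μM carvacrol agonist control. At least three replicates.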"}, "[2]": {"target": "Transient receptor potential cation channel subfamily M member 8 (Homo sapiens) (UniProt Q7Z2W7)", "sequence (Q7Z2W7 whole entry, looked up)": "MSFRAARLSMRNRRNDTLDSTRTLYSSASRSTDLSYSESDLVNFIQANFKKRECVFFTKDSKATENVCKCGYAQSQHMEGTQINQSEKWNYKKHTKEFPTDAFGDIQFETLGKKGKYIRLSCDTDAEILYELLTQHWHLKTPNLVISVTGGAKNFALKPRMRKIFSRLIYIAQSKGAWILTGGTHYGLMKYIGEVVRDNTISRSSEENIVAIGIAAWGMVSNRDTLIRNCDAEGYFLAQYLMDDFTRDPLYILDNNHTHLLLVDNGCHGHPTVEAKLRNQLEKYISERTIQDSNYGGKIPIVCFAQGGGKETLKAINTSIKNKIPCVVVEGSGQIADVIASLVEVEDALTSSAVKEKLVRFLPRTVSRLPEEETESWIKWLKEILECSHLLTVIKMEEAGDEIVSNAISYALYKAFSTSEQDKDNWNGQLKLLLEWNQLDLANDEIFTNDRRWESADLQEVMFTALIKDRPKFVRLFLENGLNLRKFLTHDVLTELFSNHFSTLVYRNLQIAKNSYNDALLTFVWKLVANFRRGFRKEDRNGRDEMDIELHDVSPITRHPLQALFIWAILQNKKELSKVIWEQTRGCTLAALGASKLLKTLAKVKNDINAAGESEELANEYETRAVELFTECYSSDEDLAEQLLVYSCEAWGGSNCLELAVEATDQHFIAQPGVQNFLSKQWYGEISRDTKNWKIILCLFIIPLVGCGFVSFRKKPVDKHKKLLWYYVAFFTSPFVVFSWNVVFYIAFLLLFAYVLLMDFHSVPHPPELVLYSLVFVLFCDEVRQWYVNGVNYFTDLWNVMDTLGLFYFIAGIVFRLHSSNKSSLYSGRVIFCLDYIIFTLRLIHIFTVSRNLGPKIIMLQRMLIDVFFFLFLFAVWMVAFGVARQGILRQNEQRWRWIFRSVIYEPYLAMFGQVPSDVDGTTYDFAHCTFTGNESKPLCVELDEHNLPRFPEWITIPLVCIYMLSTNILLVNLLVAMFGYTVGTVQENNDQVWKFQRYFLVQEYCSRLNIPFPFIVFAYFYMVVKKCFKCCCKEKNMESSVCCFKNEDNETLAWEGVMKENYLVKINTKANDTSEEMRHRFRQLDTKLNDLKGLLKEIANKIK", "assay": "Activation of human TRPM8 expressed in HEK293 cells assessed as induction of calcium influx at 100 uM by fluro 4-AM dye-based fluorescence assay", "how_it_was_run": "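Uses the same HEK-293 stable-line culture and Fluo 4-AM loading (1 h, 37 °C), followed by the probenecid/Trypan Red LHC-9 wash and 30 min equilibration at 37 °C. Treatment is made at 3× in LHC9. Max ΔF/s is read over 1 min at 37 °C, normalized to medium-only and given as % of the 25 μM icilin control. Three or more replicates.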"}, "[3]": {"target": "Transient receptor potential cation channel subfamily V member 1 (Homo sapiens) (UniProt Q8NER1)", "sequence (Q8NER1 whole entry)": "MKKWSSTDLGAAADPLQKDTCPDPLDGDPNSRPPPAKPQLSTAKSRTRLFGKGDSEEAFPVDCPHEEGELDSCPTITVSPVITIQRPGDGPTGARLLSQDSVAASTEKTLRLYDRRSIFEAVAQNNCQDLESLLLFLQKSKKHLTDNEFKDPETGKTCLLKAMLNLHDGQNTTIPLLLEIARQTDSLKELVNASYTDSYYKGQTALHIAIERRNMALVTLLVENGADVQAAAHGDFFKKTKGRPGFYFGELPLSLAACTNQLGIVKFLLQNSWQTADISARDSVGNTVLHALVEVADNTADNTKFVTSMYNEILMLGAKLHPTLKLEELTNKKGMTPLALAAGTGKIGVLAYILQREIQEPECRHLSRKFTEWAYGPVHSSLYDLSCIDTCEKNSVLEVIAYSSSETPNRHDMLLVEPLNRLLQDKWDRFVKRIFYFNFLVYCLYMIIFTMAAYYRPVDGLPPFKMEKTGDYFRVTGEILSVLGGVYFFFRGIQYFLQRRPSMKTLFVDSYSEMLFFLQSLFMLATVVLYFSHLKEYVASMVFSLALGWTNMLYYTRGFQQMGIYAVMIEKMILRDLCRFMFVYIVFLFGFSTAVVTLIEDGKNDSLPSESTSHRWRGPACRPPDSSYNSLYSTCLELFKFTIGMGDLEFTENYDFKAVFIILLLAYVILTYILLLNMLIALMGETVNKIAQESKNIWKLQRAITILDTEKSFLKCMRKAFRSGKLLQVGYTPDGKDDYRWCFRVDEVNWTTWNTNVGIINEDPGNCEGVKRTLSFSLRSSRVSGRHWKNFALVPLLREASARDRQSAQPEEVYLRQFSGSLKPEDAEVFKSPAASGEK", "assay": "Activation of human TRPV1 expressed in BEAS-2B cells assessed as induction of calcium influx at 100 uM by fluro 4-AM dye-based fluorescence assay", "how_it_was_run": "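TRPV1-overexpressing BEAS-2B cells are loaded with Fluo 4-Direct/LHC-9 at room temperature, washed into LHC-9 containing probenecid and Trypan Red, and incubated 30 min at 37 °C. Test solution is made at 3× in LHC9. Fluorescence is followed 1 min at 37 °C. Max ΔF/s relative to medium is expressed as % of the response to 10 μM capsaicin. Minimum triplicate.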"}, "[4]": {"target": "Transient receptor potential cation channel subfamily V member 4 (Homo sapiens) (UniProt Q9HBA0)", "sequence (Q9HBA0 whole entry)": "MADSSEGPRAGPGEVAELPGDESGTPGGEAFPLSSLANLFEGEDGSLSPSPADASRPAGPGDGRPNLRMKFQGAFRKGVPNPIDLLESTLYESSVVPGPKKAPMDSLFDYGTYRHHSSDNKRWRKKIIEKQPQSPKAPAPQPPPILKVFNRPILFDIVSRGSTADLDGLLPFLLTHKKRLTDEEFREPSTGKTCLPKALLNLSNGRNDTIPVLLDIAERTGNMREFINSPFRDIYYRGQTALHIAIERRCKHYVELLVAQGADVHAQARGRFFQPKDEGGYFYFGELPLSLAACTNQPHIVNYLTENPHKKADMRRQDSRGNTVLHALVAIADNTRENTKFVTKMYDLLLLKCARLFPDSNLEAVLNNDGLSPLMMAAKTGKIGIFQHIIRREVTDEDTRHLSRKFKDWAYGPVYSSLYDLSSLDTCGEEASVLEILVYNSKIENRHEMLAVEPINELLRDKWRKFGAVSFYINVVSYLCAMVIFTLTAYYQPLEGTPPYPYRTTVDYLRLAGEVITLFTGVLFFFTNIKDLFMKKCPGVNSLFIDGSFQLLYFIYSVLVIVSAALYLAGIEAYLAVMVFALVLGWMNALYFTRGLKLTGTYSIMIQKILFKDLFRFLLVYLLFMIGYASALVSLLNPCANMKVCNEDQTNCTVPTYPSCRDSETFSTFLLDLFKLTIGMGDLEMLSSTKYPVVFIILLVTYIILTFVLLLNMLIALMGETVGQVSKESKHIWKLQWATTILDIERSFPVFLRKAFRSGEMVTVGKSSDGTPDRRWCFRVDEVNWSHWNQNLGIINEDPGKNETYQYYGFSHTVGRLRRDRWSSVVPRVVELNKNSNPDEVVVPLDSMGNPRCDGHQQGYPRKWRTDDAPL", "assay": "Activation of human TRPV4 expressed in HEK293 cells assessed as induction of calcium influx at 100 uM by fluro 4-AM dye-based fluorescence assay", "how_it_was_run": "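HEK-293 stable overexpressors on gelatin-coated plates are loaded with Fluo 4-AM (1 h, 37 °C), then given probenecid/Trypan Red LHC-9 and 30 min at 37 °C. Treatments are prepared at 3× in LHC9, with 1-min monitoring at 37 °C. Max ΔF/s versus medium only is given as % of the 30 nM GSK1016790A control. Three replicates minimum.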"}, "[5]": {"target": "Transient receptor potential cation channel subfamily A member 1 (Homo sapiens, UniProt O75762)", "sequence (O75762 whole entry)": "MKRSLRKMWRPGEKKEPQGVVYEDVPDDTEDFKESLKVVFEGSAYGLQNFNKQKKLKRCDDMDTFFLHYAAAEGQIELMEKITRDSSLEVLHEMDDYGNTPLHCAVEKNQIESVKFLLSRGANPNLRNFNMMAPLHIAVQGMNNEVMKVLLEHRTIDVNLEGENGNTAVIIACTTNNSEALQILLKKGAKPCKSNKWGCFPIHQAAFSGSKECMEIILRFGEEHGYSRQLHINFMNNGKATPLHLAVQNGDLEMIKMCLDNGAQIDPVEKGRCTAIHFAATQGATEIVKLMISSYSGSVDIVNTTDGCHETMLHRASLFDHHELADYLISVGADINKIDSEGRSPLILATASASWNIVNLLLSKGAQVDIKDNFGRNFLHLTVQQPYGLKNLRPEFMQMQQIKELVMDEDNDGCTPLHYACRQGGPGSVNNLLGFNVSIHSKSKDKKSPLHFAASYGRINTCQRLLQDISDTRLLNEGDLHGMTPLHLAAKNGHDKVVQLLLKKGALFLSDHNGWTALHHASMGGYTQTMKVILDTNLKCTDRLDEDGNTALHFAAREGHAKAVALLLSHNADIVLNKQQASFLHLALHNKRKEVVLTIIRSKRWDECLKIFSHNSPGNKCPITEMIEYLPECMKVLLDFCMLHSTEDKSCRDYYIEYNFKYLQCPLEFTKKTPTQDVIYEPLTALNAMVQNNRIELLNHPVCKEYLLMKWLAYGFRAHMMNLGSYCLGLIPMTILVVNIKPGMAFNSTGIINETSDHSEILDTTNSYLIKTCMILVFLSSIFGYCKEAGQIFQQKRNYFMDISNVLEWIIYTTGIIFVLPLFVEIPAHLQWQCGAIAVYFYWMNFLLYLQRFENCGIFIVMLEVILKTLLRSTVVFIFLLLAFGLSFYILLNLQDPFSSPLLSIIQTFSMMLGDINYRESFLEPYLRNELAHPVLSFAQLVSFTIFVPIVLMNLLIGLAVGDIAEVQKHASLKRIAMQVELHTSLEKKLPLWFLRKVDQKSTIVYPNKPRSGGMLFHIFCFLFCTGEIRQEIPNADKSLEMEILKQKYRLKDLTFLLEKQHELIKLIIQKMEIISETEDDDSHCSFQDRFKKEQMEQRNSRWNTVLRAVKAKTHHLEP", "assay": "Activation of human TRPA1 expressed in HEK293 cells assessed as induction of calcium influx at 100 uM by fluro 4-AM dye-based fluorescence assay", "settings": "hek293, 100 µM", "how_it_was_run": "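Stable HEK-293 line grown to confluence on gelatin-coated wells (DMEM:F12, 5% FBS, geneticin 300 μg/mL). Cells loaded 1 h at 37 °C with Fluo 4-Direct/LHC-9, washed into LHC-9 with 1 mM probenecid and Trypan Red, then held 30 min at 37 °C. Compound added at 3× in calcium assay buffer. Fluorescence read 1 min at 37 °C as max ΔF/s versus medium only, expressed as % of 250 μM 2,4-ditert-butylphenol response. At least three replicates.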"}}, "note": "Active and inactive are the calls of the source. The calls are words filed in the database; no cut-off is given here."}
{"smiles": "CC(C)C[C@@H]1NC(=O)[C@@H](CC(C)C)OC(=O)CCNC(=O)[C@H](Cc2ccc(O)cc2)NC(=O)[C@H](CC(C)C)OC1=O", "values": [{"measurement": "Activity", "setting": "[1]", "result": "inactive"}, {"measurement": "Activity", "setting": "[2]", "result": "Active"}, {"measurement": "Activity", "setting": "[3]", "result": "inactive"}, {"measurement": "Activity", "setting": "[4]", "result": "inactive"}, {"measurement": "Activity", "setting": "[5]", "result": "Active"}]}
{"smiles": "CC(C)C[C@@H]1NC(=O)[C@@H](CC(C)C)OC(=O)CCNC(=O)[C@H](Cc2ccccc2)NC(=O)[C@H](CC(C)C)OC1=O", "values": [{"measurement": "Activity", "setting": "[1]", "result": "inactive"}, {"measurement": "Activity", "setting": "[2]", "result": "Active"}, {"measurement": "Activity", "setting": "[3]", "result": "inactive"}, {"measurement": "Activity", "setting": "[4]", "result": "inactive"}, {"measurement": "Activity", "setting": "[5]", "result": "Active"}]}
